Assay results pooled from the literature.
Each line is one published result; the experiments were not run side by side.
LRRK2: Leucine-rich repeat serine/threonine-protein kinase 2 (LRRK2, Homo sapiens, UniProt Q5S007)
LRRK2 G2019S: Leucine-rich repeat serine/threonine-protein kinase 2 (LRRK2, Homo sapiens, UniProt Q5S007, G2019S)

Structure (SMILES) | target | effect on | mode | technique | endpoint | result
COc1cc(N2CCN(C)CC2)ccc1Nc1ncc2c(n1)N(C)c1ccccc1C(=O)N2C | LRRK2 | enzyme activity | inhibitor | – | IC50 | 29 nM
CC(=O)NC1CCN(c2ncnc3[nH]cc(-c4cccc(Cl)c4)c23)CC1 | LRRK2 | enzyme activity in cells | inhibitor | – | IC50 | 1100 nM
Cc1cnc(-c2ccc(-c3ccc(NC(=O)Nc4c(F)cc(F)cc4F)cc3F)c3c2C(=O)NC3)[nH]1 | LRRK2 | binding | – | competition with immobilised ligand | Kd | 260 nM
O=C(/C=C/c1ccc(O)c(O)c1)O[C@H](Cc1ccc(O)c(O)c1)C(=O)O | LRRK2 G2019S | enzyme activity | inhibitor | radiometric | IC50 | 496 nM
CN(C(=O)c1cnn2cccnc12)c1cc2c(cc1N1CCOCC1)C(=O)N(C[C@@H](F)C(C)(C)O)C2 | LRRK2 | target engagement in cells | – | BRET | EC50 | > 50 µM
CC(Cc1ccc(O)c(O)c1)C(C)Cc1ccc(O)c(O)c1 (stereo not drawn) | LRRK2 G2019S | enzyme activity | inhibitor | radiometric | IC50 | 210 nM
COc1cc(N2CCN(C)CC2)ccc1Nc1ncc2c(n1)N(C)c1ccccc1C(=O)N2 | LRRK2 | enzyme activity | inhibitor | – | IC50 | 70 nM
C[C@@H]1CN(c2cc(-c3nn(C)c4ccc(OC5(C)CC5)cc34)ncn2)C[C@H](C)O1 | LRRK2 | target engagement in cells | – | BRET | EC50 | > 50 µM
O=c1ccc2cc(O)c(O)cc2o1 | LRRK2 | enzyme activity | inhibitor | radiometric | IC50 | 1730 nM
